Source: PubChem BioAssay AID1325 (NMMLSC, 2008)
The whole screen tested about 190,000 compounds, of which about 200 (0.11%) were called active.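 Rule for the calls: active = inhibition above 80%; inactive = the rest.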 For the sample, actives were picked, then their nearest neighbours and some compounds at random.

Target: Broad substrate specificity ATP-binding cassette transporter ABCG2 (Homo sapiens) (UniProt Q9UNQ0)
Assay: blockers of JC-1 export by ABCG2 – multiplex with ABCB1, IgMXP3 cells, flow cytometry, primary screen (AID 1325);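 note: 0% = DMSO and 100% = nicardipine control wells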
Conditions: JC-1 efflux, at 6.6 µM, hits give high values
Procedure, shortened: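 Times: 10 min at 25 °C | Test system: Two drug-resistant human cell lines, ABCG2 and ABCB1 | Quantity: 3 million cells/mL final, two lines in 1:1 ratio | Signal: Flow cytometry, 530 nm JC-1 signal | Dosing: Compound at 6.6 µM | Controls: Nicardipine and DMSO wells | Reagent: JC-1 as fluorescent efflux pump substrate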

Chain of Broad substrate specificity ATP-binding cassette transporter ABCG2 (Homo sapiens) (Q9UNQ0 whole entry, looked up): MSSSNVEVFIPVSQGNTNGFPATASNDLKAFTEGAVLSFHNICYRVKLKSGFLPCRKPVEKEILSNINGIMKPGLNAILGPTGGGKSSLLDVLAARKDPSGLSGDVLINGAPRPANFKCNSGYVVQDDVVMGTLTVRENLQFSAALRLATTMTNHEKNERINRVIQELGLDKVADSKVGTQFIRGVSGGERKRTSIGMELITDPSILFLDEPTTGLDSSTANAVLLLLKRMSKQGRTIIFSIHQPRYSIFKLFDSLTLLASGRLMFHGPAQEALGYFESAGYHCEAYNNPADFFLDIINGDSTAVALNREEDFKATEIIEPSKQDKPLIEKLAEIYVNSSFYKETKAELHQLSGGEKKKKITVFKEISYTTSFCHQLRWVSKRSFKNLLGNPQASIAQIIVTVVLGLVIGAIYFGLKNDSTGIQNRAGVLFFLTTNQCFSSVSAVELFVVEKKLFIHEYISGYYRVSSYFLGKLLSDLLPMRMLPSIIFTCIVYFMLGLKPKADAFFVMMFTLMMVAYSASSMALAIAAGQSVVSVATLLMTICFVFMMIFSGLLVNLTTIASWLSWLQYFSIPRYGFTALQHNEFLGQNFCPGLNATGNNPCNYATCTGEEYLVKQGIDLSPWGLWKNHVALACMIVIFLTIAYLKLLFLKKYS

Compound | inhibition
CCN(C(=O)COC(=O)/C=C/c1nc2ccccc2s1)C1CCS(=O)(=O)C1 (centres undefined) | 1.28% (inactive)
CCCC(=O)NC(=S)Nc1ccc(CN2CCOCC2)cc1 | 1.31% (inactive)
CN(C)c1ccc(/C=N/Nc2cc(N3CCOCC3)nc(N3CCOCC3)n2)cc1 | 5.63% (inactive)
COc1cccc(C2CC(c3ccccc3)=NN2S(=O)(=O)c2ccccc2)c1OC (centres undefined) | 5.72% (inactive)
Cc1nc(N)c(Br)c(C)c1Br | 2.8% (inactive)
CCC1=NN(C(=O)Cc2ccc([N+](=O)[O-])cc2)C(O)(c2ccc(Br)cc2)C1 (centres undefined) | 5.42% (inactive)
COc1ccc(C2(CNC(=O)Cc3ccc(OC)c(OC)c3)CCCC2)cc1 | 2.77% (inactive)
Cn1cc(CN2CCCC(CO)C2)c(-c2ccc(Oc3ccccc3)cc2)n1 (centres undefined) | -1.73% (inactive)
CCc1nnc(NC(=O)CSc2nc(SC)ns2)s1 | 1.21% (inactive)
Cc1cc(C)n(CC(O)CN(c2ccccc2)S(=O)(=O)c2ccc3ccccc3c2)n1 (centres undefined) | 16.1% (inactive)
C=CCn1c(-c2sc(-c3ccccc3)nc2C)n[nH]c1=S | 1.76% (inactive)
Cc1cc(C)cc(NC(=O)Cn2cnc3c(nnn3Cc3ccc(F)cc3)c2=O)c1 | 0.29% (inactive)
Clc1ncn(CCOc2ccccc2)c1Cl | 1.15% (inactive)
Cc1nc2nc[nH]n2c(=O)c1C/C=C/c1ccccc1 | 0.18% (inactive)
Cc1ccc(NC(=O)C2(N3CCC3=O)CCCCC2)cc1 | 0.01% (inactive)
O=C(Cn1cc(C(F)(F)F)ccc1=O)N/N=C/c1ccc(Cl)cc1Cl | -1.56% (inactive)
COCCNC(=O)CCCn1c(=O)c2ccccc2n(Cc2cccc([N+](=O)[O-])c2)c1=O | 3.38% (inactive)
O=C(Oc1cccc(N2C(=O)C3C4c5ccccc5C(c5ccccc54)C3C2=O)c1)c1ccco1 (centres undefined) | 0.99% (inactive)
Cc1ccc(NS(=O)(=O)c2cccs2)cc1S(=O)(=O)N1CCCCCC1 | 0.74% (inactive)
Cc1c(Cl)cccc1NC(=S)N(Cc1ccccc1)Cc1cccnc1 | 3.04% (inactive)
CCCOC(=O)Nc1sc2c(c1C(=O)OCC)CCC2 | 31.4% (inactive)
CC(CCn1cccn1)NC(=O)CCc1nnc(CCc2ccccc2)o1 (centres undefined) | -0.02% (inactive)
O=[N+]([O-])c1ccc2[nH]c3c(c2c1)CCCC3O (centres undefined) | 14.8% (inactive)
Cc1ccc2c(c1)C(O)(CC(=O)c1cccc(-n3cccc3)c1)C(=O)N2 (centres undefined) | 16.3% (inactive)

Compound | inhibition
CN(/C(=N/S(=O)(=O)c1cccs1)c1ccccc1)c1ccc(O)cc1 | 0.46% (inactive)
C/C(N)=C(/C#N)C(=O)COC(=O)C1CCN(C(=O)c2ccc(Cl)cc2)CC1 | 6.63% (inactive)
CCC(CC)c1nnc(NC(=O)c2nn(C)c(=O)c3ccccc23)s1 | 6.7% (inactive)
CC(=O)c1ccc(NC(=O)Nc2ccc([N+](=O)[O-])cc2C)cc1 | 28.4% (inactive)
O=C(c1ccc(-c2ccccc2)cc1)C1CCCN(C(=O)c2cncs2)C1 (centres undefined) | 3.81% (inactive)
COc1ccccc1-c1nnc(NC(=O)c2ccc3ncsc3c2)o1 | -4.46% (inactive)
O=C(NCc1ccccc1Cl)C1CCC(CNc2c(N3CCCCC3)c(=O)c2=O)CC1 (centres undefined) | 0% (inactive)
Cc1c(C(=O)NCCCc2ccccc2)cccc1[N+](=O)[O-] | 5.18% (inactive)
CCOC(=O)c1ccc(NC(=S)Nc2cc(C)cc(C)n2)cc1 | 11.7% (inactive)
O=C(NCCCN1CCOCC1)c1ccc([N+](=O)[O-])cc1[N+](=O)[O-] | 1.56% (inactive)
CC(C)CNC(=O)C(=O)NCc1ccccc1 | 7.35% (inactive)
COc1ccc(CN2CCCC(C(=O)c3ccc(Cl)cc3)C2)cc1Cn1cncn1 (centres undefined) | 2.66% (inactive)
COc1cccc(NC(=O)CC(c2ccc(OC(C)C)cc2)c2ccccc2OC)c1 (centres undefined) | 10.9% (inactive)
O=C(c1cncc(Br)c1)N1CCN(c2ccc([N+](=O)[O-])cc2)CC1 | 34.2% (inactive)
Cc1ccc(NC(=O)NC(=O)CSc2nnc(-c3ccc(OC(F)F)cc3)n2N)c(C)c1 | 4.7% (inactive)
COc1cccc(/C(C)=N/Nc2ncc(Cl)cc2Cl)c1 | 16.5% (inactive)
CCOc1ccc(-n2cnnn2)cc1S(=O)(=O)N1CCC(C)CC1C (centres undefined) | 0.53% (inactive)
CC(CO)NCC12CC3CC(CC(C3)C1)C2 (centres undefined) | -2.66% (inactive)
CC(C)NC(=S)NN=C1CCCCCCCCCCC1 | 5.8% (inactive)
CCOC(=O)C1=C(CC)Nc2ccccc2N=C1N | 0.61% (inactive)
COc1ccc(CN(C)Cc2nc3cc(OC)c(OC)cc3c(=O)[nH]2)c(OC)c1 | 3.26% (inactive)
O=C(/C=C/c1cccc([N+](=O)[O-])c1)NCCSCc1ccco1 | 51.1% (inactive)
Cc1nn(CC(=O)Nc2ccc3c(c2)OCO3)c(C)c1[N+](=O)[O-] | 11.5% (inactive)
COc1ccccc1CN(C)c1nnnn1-c1ccccc1 | -0.06% (inactive)

Compound | inhibition
Clc1ccc(-c2ncc3ccccn23)c(Cl)c1 | -0.33% (inactive)
Cc1cccc(N2C(=O)SC(SC(=Nc3ccccc3)Nc3ccccc3)C2=O)c1 (centres undefined) | 0.89% (inactive)
Cc1[nH]c2ccccc2c1/C=N/NC(=O)CNC(=O)c1ccc2c(c1)OCO2 | 0.16% (inactive)
C=CCC1(CC=C)CCCN1C(=O)CC1C(=O)NCCN1Cc1ccccc1OC (centres undefined) | 4.22% (inactive)
O=C(CCCOc1ccc(Cl)cc1Cl)NNC(=O)C1CCC1 | 8.42% (inactive)
COc1cc(NC(=O)c2cccnc2SC)cc(OC)c1 | 11.7% (inactive)
CCOc1ccc(NC(=O)c2cc(C)nc3ccccc23)cc1 | 4.37% (inactive)
Cn1nc(C(F)(F)F)c2cc(C(=O)N3CCOCC3)sc21 | 0.03% (inactive)
COc1ccc(C(=O)Nc2ccc(-n3nncc3C(C)(C)C)cc2)cc1 | 1.71% (inactive)
Cc1ccc(NC(=O)C(=O)NCc2ccc(/C=N/NC(=O)c3c(C)nc4cc(C)ccn34)o2)cc1 | 24.5% (inactive)
CN(C)C(=O)c1cccn(Cc2cccc(C(F)(F)F)c2)c1=O | -0.69% (inactive)
Cc1ccc(NC(=S)N(CCN(C)C)Cc2cccs2)cc1C | -0.22% (inactive)
COc1ccc(N2C(=O)/C(=C\c3ccco3)N=C2SCC(N)=O)cc1Cl | 0.72% (inactive)
CCNC(=O)CC1C(=O)N(c2ccc(OC)cc2)C(=S)N1CCc1ccncc1 (centres undefined) | -0.76% (inactive)
O=C1OCC2=C1C(c1ccccc1)CC(=O)N2c1cccc(F)c1 (centres undefined) | 10.8% (inactive)
COc1cccc(NC(=O)c2ccc(Cn3cc([N+](=O)[O-])cn3)o2)c1 | 89.2% (active)
CN(Cc1ccccc1)C(=O)CCc1ccccc1 | 1.98% (inactive)
COc1cc(N2C(=O)c3ccccc3C2=O)c(Cl)cc1C(=O)OCC(=O)N1CCOCC1 | 2.21% (inactive)
CN(C)c1ccc2c(=O)[nH][nH]c(=O)c2c1 | 2.2% (inactive)
CCOc1ccc(CN2CCN(Cc3ccon3)CC2CCO)cc1 (centres undefined) | -2.99% (inactive)
Cc1cc(C)c2[nH]c(=O)c(CN(Cc3ccccc3)C(=S)NCCCN(C)C)cc2c1 | 54.5% (inactive)
Brc1ccc(-c2csc(N/N=C/c3cccnc3)n2)cc1 | -0.01% (inactive)
Cc1nc2cc(NCc3cccs3)ccc2n1C | 0.91% (inactive)
COc1ccc(Cl)cc1NC(=O)CNc1ccccc1F | 28.9% (inactive)

Compound | inhibition
CCOC(=O)C1=C(CC)OC(N)=C(C#N)C1c1ccc(F)cc1F (centres undefined) | -0.41% (inactive)
Cc1cc(C(=O)N/N=C\C(Br)=C\c2ccccc2)c(C)o1 | 2.48% (inactive)
Cc1ccc2nc(SCc3cn4c(C)cc(C)nc4n3)[nH]c2c1 | 7.53% (inactive)
COC(=O)c1ccc(CSc2nncn2N)cc1 | -1.84% (inactive)
CC(C)C(c1nnnn1C(C)(C)C)N1CCN(Cc2cccnc2)CC1 (centres undefined) | 1.7% (inactive)
Cn1c(CCC(=O)OCC(=O)NCc2ccccc2Cl)nc(=O)c2ccccc21 | 1.08% (inactive)
O=C(CSc1ccc(-c2ccco2)nn1)NCc1ccc2c(c1)OCO2 | 0.73% (inactive)
Cc1c(Cl)cnc(NC(=O)COC(=O)c2ccc(S(=O)(=O)NCc3ccco3)cc2)c1Cl | -0.23% (inactive)
CCCCc1ccc(S(N)(=O)=O)cc1 | 3.23% (inactive)
Cc1nnsc1C(=O)Nc1cccc(Cl)c1C | 10.7% (inactive)
CCOc1ccc(C(CC(=O)O)NC(=O)C23CC4CC(CC(C4)C2)C3)cc1OC (centres undefined) | -1.01% (inactive)
CCN1CCN(C(=O)CCN2C(=O)c3ccccc3C2=O)CC1 | 12.2% (inactive)
CCn1nc(C)cc1C(=O)N1CCCC(C(=O)c2cccc(OC)c2)C1 (centres undefined) | -0.58% (inactive)
O=C(CC(=O)N/N=C\c1ccc(F)cc1)NCCc1ccccc1 | 1.18% (inactive)
CCCCn1c(=O)c(CCC(=O)OCC(=O)Nc2ccc(C)c(Cl)c2)nc2ccccc21 | 2.45% (inactive)
N#CC1(C#N)C(C(=O)C23CC4CC(CC(C4)C2)C3)C12CCOCC2 (centres undefined) | -1.02% (inactive)
COc1ccc(CN(C)C(C)C(=O)NC2CCCc3ccccc32)cc1 (centres undefined) | 6.36% (inactive)
COc1ccc(-c2[nH]ncc2CN(Cc2nccn2C)C(C)C)cc1F | 3.43% (inactive)
C=CCc1cccc2cc(C(=O)Nc3ccc(NC(C)=O)cc3)c(=O)oc12 | 0.59% (inactive)
O=C(Cn1ncc(N2CCCC2)c(Br)c1=O)c1ccc(Cl)cc1 | 8.74% (inactive)
Cc1cc(OC(=O)c2ccccc2Cl)ccc1N1C(=O)CCC1=O | 21.3% (inactive)
CCC(C(=O)OCC(=O)Nc1ccccc1-c1ccccc1)c1ccccc1 (centres undefined) | 3.04% (inactive)
